Data taken from ChEMBL document CHEMBL1133009, “Permanently charged chiral 1,4-dihydropyridines: molecular probes of L-type calcium channels. Synthesis and pharmacological characterization of methyl(omega-trimethylalkylammonium) 1,4-dihydro-2,6-dimethyl-4-(3-nitrophenyl)-3,5-pyridinedicarboxylate iodide, calcium channel antagonists” (J Med Chem, 2000).

Legend:
[1] = target: T1, Voltage-gated L-type calcium channel (Rattus norvegicus, UniProt P22002+Q02485+P27732); assay: Pseudo Hill coefficient for inhibition of [3H](+)-PN200-110 binding to GH4C1 cells under depolarized conditions (50 mM K+).; type: cell-based; settings: gh4-c1
Summary of the method: (§1)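 Intact GH4C1 cells attached to the culture dish, competition against [3H]-(+)-PN200-110 in depolarizing Hank's buffer (50 mM K+, pH 7.4). IC50 and slope from Hill equation fit; KI = IC50/(1+[L]/KD); n = 4-6 experiments, mean ± SEM.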

[2] = target: T1, Voltage-gated L-type calcium channel; assay: Pseudo Hill coefficient for inhibition of [3H](+)-PN200-110 binding to GH4C1 cells; type: cell-based; settings: gh4-c1
Summary of the method: (§2)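 Competition against [3H]-(+)-PN200-110 in GH4C1 membranes, protein by Bradford. IC50 and pseudo Hill slope from Hill equation fit of specific DPM bound; KI = IC50/(1+[L]/KD); n = 4-6 experiments.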

[3] = target: T2, Voltage-dependent L-type calcium channel subunit alpha-1C (Rattus norvegicus, UniProt P22002); assay: Pseudo Hill coefficient for inhibition of [3H](+)-PN200-110 binding to calcium channels of rat heart membranes; type: cell membranes, Membrane
T2 sequence (P22002 whole entry): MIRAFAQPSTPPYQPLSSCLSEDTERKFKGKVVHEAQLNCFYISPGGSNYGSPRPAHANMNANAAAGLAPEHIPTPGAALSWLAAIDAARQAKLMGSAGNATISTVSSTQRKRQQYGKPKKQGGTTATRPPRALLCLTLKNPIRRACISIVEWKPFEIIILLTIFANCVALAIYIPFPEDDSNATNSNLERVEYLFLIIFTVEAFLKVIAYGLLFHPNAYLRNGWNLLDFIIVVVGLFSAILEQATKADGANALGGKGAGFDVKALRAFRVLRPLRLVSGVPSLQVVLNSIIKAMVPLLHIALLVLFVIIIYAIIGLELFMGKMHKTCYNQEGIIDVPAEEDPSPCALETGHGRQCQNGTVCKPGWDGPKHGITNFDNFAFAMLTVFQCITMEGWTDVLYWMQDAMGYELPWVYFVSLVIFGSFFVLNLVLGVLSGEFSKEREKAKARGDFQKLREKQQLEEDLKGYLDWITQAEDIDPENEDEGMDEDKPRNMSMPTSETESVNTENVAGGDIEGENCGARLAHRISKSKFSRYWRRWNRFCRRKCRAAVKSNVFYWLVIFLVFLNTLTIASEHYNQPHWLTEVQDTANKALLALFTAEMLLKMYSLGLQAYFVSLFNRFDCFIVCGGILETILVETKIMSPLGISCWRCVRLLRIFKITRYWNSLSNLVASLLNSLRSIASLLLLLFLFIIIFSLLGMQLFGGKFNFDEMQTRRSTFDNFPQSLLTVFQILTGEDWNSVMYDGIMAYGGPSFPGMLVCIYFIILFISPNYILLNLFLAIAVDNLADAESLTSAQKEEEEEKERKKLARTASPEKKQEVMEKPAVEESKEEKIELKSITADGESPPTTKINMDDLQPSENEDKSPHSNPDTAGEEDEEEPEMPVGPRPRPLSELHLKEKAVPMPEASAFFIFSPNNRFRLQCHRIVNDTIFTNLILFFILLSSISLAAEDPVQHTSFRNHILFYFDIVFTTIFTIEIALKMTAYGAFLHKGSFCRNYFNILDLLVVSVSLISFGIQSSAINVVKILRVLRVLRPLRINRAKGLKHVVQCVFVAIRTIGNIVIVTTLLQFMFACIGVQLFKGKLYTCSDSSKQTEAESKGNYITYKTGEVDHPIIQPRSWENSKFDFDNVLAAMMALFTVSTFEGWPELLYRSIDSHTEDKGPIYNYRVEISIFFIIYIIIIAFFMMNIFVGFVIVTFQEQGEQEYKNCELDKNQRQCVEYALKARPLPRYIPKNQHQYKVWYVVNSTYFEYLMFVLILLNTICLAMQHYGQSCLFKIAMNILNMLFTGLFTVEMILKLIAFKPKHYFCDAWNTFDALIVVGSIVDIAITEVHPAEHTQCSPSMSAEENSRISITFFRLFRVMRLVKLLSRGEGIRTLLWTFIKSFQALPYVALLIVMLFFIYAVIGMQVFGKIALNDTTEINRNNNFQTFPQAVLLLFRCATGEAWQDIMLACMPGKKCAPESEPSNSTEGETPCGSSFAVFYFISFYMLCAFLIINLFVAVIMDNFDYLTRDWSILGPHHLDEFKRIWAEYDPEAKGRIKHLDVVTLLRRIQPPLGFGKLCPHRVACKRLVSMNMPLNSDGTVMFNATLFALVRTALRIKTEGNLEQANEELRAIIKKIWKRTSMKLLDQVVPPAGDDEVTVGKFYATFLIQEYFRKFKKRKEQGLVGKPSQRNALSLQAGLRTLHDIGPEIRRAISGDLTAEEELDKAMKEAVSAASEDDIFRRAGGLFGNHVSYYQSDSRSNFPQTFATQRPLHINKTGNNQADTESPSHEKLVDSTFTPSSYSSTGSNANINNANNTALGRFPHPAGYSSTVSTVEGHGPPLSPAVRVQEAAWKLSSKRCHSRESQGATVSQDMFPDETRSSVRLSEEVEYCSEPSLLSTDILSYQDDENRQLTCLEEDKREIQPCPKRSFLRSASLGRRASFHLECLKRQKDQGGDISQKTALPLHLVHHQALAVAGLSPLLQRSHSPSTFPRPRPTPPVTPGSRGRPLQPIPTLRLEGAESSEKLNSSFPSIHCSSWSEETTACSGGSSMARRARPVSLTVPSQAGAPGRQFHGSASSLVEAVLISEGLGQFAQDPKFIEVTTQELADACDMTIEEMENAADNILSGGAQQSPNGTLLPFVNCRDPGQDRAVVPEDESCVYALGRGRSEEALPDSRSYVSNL
Summary of the method: (§3)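 Using rat heart membranes (protein by Bradford), displacement of [3H]-(+)-PN200-110. IC50 and pseudo Hill slope from Hill equation fit; KI = IC50/(1+[L]/KD); n = 4-6 experiments.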

[4] = target: T1, Voltage-gated L-type calcium channel; assay: Pseudo Hill coefficient for inhibition of [3H](+)-PN200-110 binding to calcium channels of rat cerebral cortex membrane; type: tissue-based
Summary of the method: (§4)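 Rat cerebral cortex membranes, protein by Bradford, competition with [3H]-(+)-PN200-110. IC50 and pseudo Hill slope from Hill equation fit of specific DPM bound; KI = IC50/(1+[L]/KD); n = 4-6 experiments.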

[5] = target: T1, Voltage-gated L-type calcium channel; assay: Inhibition of [3H](+)-PN200-110 binding to calcium channels of rat cerebral cortex membrane.; type: tissue-based; summary of the method: as §4
[6] = Compound was tested for its inhibition of Barium currents in GH4C1 cells.; type: functional, cell-based, Rattus norvegicus; settings: gh4-c1
GH4-C1 = assay: Pseudo Hill coefficient for the inhibition of Barium currents in GH4C1 cells was determined.; type: cell-based; settings: Rattus norvegicus
Summary of the method: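 Whole-cell voltage clamp of GH4C1 rat pituitary cells cultured 2-6 days, bathed in normal Tyrode's (pH 7.4). Held at -40 mV to inactivate T-type channels. Each DHP concentration (0.03-10 µM, increasing order) equilibrated 30 s, then a 200 or 50 ms pulse to +10 mV. Currents normalized to capacitance (pA/pF); IC50 and Hill slope fitted by Hill equation; 6-7 cells.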

[7] = target: T1, Voltage-gated L-type calcium channel; assay: Inhibition of [3H](+)-PN200-110 binding to calcium channels of GH4C1 cells.; type: cell-based; settings: gh4-c1; summary of the method: as §2
[8] = target: T2, Voltage-dependent L-type calcium channel subunit alpha-1C; assay: Inhibition of [3H](+)-PN200-110 binding to calcium channels of rat heart membranes.; type: cell membranes, Membrane; summary of the method: as §3
[9] = target: T1, Voltage-gated L-type calcium channel; assay: Inhibition of [3H](+)-PN200-110 binding to calcium channels of GH4C1 cells under depolarized conditions (50 mM K+).; type: cell-based; settings: gh4-c1; summary of the method: as §1
[10] = target: T1, Voltage-gated L-type calcium channel; assay: Inhibition of [3H](+)-PN200-110 binding to calcium channels of rat GH4C1 cells.; type: cell-based; settings: gh4-c1; summary of the method: as §2

Row | nH [1] | nH [2] | nH [3] | nH [4] | Ki [5] [µM] | IC50 [6] [µM] | Ki [7] [µM] | Ki [8] [µM] | Ki [9] [µM] | Ki [10] [µM] | SMILES | nH (GH4-C1)
1 | 1.7 | 0.9 | 1 | 1 | 1.372 | 17.7 | 2.111 | 1.51 | 0.2485 | – | COC(=O)C1=C(C)NC(C)=C(C(=O)OCC[N+](C)(C)C)C1c1cccc([N+](=O)[O-])c1.[I-] (racemic) | 0.7
2 | 1.3 | 1.5 | 1.1 | 1.4 | 0.0372 | 1.5 | – | 0.0992 | 0.0686 | 0.0168 | COC(=O)C1=C(C)NC(C)=C(C(=O)OCCCCCCCC[N+](C)(C)C)C1c1cccc([N+](=O)[O-])c1.[I-] (racemic) | 0.9
3 | 1 | 1.2 | 1.1 | 1 | 0.7178 | 5.1 | – | 0.497 | 0.895 | 0.42 | COC(=O)C1=C(C)NC(C)=C(C(=O)OCCCCCCCC[N+](C)(C)C)[C@@H]1c1cccc([N+](=O)[O-])c1.[I-] | 0.8
4 | 1.1 | 1.3 | 1.2 | 1.6 | 0.0246 | 1.4 | – | 0.008 | 0.1292 | 0.0114 | COC(=O)C1=C(C)NC(C)=C(C(=O)OCCCCCCCC[N+](C)(C)C)[C@H]1c1cccc([N+](=O)[O-])c1.[I-] | 1
5 | 0.9 | 0.9 | 1 | 0.9 | 1.246 | 28.1 | – | 0.999 | 0.651 | 1.94 | COC(=O)C1=C(C)NC(C)=C(C(=O)OCC[N+](C)(C)C)[C@H]1c1cccc([N+](=O)[O-])c1.[I-] | 0.4
6 | 0.5 | 0.6 | 0.9 | 0.8 | 14.013 | 271 | 48.12 | 13.7 | 3.988 | – | COC(=O)C1=C(C)NC(C)=C(C(=O)OCC[N+](C)(C)C)[C@@H]1c1cccc([N+](=O)[O-])c1.[I-] | 0.3
